UBC9 SUMO inh – inhibitors of human SUMOylation (UBC9); P63279; HTRF SUMOylation assay, SAE1/SAE2 + UBC9, in vitro; inhibition, % at 35 µM; 290,000 tested, 0.36% active; in the data active means inhibition above about 50%, passing the limit was not always enough
Scp-1 inhibitor – Scp-1 (human) phosphatase inhibition | inhibition, % at 20 µM | Q9GZU7 | 340,000 tested, 0.88% active | Recombinant Scp1, phosphopeptide, malachite green phosphate absorbance;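 active means inhibition above about 50% at 20 µM, limit read from the data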;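 further: plate controls were DMSO wells with enzyme for no effect and wells lacking enzyme for full effect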
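Incubation: 45 min enzyme reaction at room temperature / System: truncated SCP-1 phosphatase (76-261aa) / Reagent: Phospho 17-mer peptide substrate / Buffer or medium: Acidic Tris acetate buffer with magnesium and detergent / Signal: absorbance at 630 nm / Doses: one concentration, 20 µM, with 1.0% DMSO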
STEP inh – blocks human striatal-enriched tyrosine phosphatase; inhibition, % at 20 µM; P54829; 360,000 tested, 0.25% active; recombinant STEP, OMFP fluorogenic substrate, fluorescence; AID 588621;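 active means inhibition at 20 µM, scaled per plate between control wells, above about 37%, limit read from the data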;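 further: 0% = DMSO with enzyme and substrate and 100% = substrate only without enzyme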
Target sequence (P54829 whole entry, looked up): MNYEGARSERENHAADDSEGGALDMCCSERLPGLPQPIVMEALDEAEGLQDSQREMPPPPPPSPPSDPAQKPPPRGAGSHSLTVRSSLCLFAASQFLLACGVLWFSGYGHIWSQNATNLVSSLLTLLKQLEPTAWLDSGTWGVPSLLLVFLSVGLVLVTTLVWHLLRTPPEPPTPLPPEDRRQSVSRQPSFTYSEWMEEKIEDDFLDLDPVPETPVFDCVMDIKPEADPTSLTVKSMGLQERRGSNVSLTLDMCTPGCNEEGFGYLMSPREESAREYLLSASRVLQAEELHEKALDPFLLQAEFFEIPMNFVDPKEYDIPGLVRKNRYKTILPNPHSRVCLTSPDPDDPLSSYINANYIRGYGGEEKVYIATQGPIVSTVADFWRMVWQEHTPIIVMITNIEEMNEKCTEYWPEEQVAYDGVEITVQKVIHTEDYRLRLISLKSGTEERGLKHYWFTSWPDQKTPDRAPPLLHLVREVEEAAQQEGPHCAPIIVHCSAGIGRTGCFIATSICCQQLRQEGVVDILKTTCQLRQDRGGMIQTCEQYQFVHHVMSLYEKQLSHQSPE
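System: STEP (striatal-enriched tyrosine phosphatase) enzyme, cell-free; medium: Bis-Tris pH 6.0 buffer with DTT, detergent; dosing: 20 µM, 1% DMSO; times: reaction 20 min, ambient temperature; detection: fluorescence, 480/540 nm; read-out basis: normalized % inhibition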
LMPTP inh – LMPTP (human) inhibition; inhibition, % at 20 µM; AID 651560; 360,000 tested, 0.22% active; recombinant LMPTP-A, OMFP fluorogenic substrate, fluorescence intensity; P24666;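 active means compounds that cut the enzyme signal by at least half of the control window in the single-dose screen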;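 further: plate controls were DMSO wells with enzyme plus substrate for no effect and substrate without enzyme for full effect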
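material = LMPTP-A | quantity = 0.625 nM enzyme | reagent = OMFP substrate, 400 µM final | buffer or medium = Bis-Tris pH 6.0, DTT, detergent | detection = endpoint fluorescence intensity from OMFP dephosphorylation | dosing = single 20 µM dose | read-out basis = % inhibition relative to no-enzyme and uninhibited control wells | control set = no-enzyme and uninhibited controls | timing = 50 min at room temperature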
SUMO1 PPI mod – SUMO1-SIM interaction modulation; inhibition, % at 20 µM; SUMO1 binding to a labelled peptide, TR-FRET, 1 h; P63165; 360,000 tested, 0.33% active; in the data active means inhibition above about 37%
Target sequence (P63165 whole entry, looked up): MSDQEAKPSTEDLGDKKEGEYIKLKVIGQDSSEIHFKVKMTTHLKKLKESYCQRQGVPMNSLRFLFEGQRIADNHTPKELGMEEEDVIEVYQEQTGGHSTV
DNMT1 inh – DNMT1 (human) enzyme inhibition; P26358; DNMT1 molecular beacon, Hinp1I cleavage, fluorescence; inhibition (reported as % activation of signal), % at 10 µM; 360,000 tested, 0.83% active; in the data active means inhibition above about 50%
Scp1 confirm – confirmation of human Scp-1 phosphatase inhibitors; recombinant SCP-1 catalytic domain, phosphate release, malachite green absorbance; shares compounds with Scp-1 inhibitor; AID 540281; 2,500 tested, 61% active; inhibition, % at 20 µM;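 further: plate controls were DMSO with enzyme for no effect and buffer wells lacking enzyme for full effect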
MG interference – interferes with malachite green readout, flagging false Scp-1 hits. apparent inhibition (interference), % at 20 µM. 2,500 tested, under 10 active. Colorimetric interference counterscreen, malachite green absorbance 630 nm. shares compounds with Scp-1 inhibitor;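 further: compounds added after enzyme reaction finished so only phosphate colour detection is probed; plate controls were DMSO wells with completed Scp-1 reaction for no effect and substrate wells lacking enzyme for full effect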
Scp1 DSF – Scp-1 (human) binding by thermal shift; shares compounds with Scp-1 inhibitor; 1,500 tested, 25% active; thermal shift relative to vanadate control, % at 40 µM; Recombinant SCP1, Sypro Orange thermal shift Tm;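 active means substances whose mean melting-temperature shift, as a percentage of the reference inhibitor's shift, reaches about 5.3%, limit read from the data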;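 further: 0% = Tm of DMSO wells and 100% = Tm with sodium orthovanadate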
The depositor's hits bear a star; . = no result given. The list is not random: actives were taken first. Their share in the collection is about 1.9%.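 How the source made its calls, unless noted: active means inhibition of at least 30% at 20 µM; inactive means the rest.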

SMILES	UBC9 SUMO inh	Scp-1 inhibitor	STEP inh	LMPTP inh	SUMO1 PPI mod	DNMT1 inh	Scp1 confirm	MG interference	Scp1 DSF
Cc1ccc(CSCC(=O)N(C)CC(=O)Nc2c(Cl)cccc2Cl)cc1	.	2	-2	-1	0	0	.	.	.
COc1cccc(NC(=O)C2CCN(C(=O)[C@@H]3Cc4ccccc4CN3)CC2)c1	-2	-7	-2	-1	-2	-6	.	.	.
CCOC(=O)C1=C(c2ccccc2)N=c2s/c(=C\c3cc(OC)c(OC)c(OC)c3)c(=O)n2C1c1cccs1 (stereo not drawn)	-22	-8	2	1	14	1	.	.	.
CC1=NN(c2ccc(C(=O)O)cc2)C(=O)/C1=C/c1ccc(-c2ccccc2F)o1	31	.	5	0	12	9	.	.	.
CCC(C)NCCCCOc1ccc(Cl)cc1C (stereo not drawn)	-14	-8	-3	0	-1	2	.	.	.
Cc1nnc(SCC(=O)NC2CCCC(C)C2C)n1N (stereo not drawn)	.	-3	0	-1	-1	2	.	.	.
O=C(Oc1ccc(/C=N/NC(=O)c2ccccc2O)cc1)c1ccccc1	5	82*	-1	3	0	-6	70*	-5	-8
CCOC(=O)c1ccc2c(c1)n(CC)c(/C=C/N(C)c1ccccc1)[n+]2CC	17	94*	2	-2	-2	5	97*	-1	-18
C[n+]1ccccc1/C=C/c1ccc([N+](=O)[O-])cc1	22	-2	-1	1	-46	-1	.	.	.
CC(=O)OCC(=O)C12OC(C)(C)OC1CC1C3CC=C4CC(O)CCC4(C)C3CCC12C (stereo not drawn)	.	-15	0	0	7	16	.	.	.
Cc1[nH]c2ccccc2c1/C=N/NC(=O)CNC(=O)c1ccc2c(c1)OCCO2	-14	66*	0	1	4	-3	-4	-3	.
COc1ccccc1NC(C)=[N+](C)CCNS(=O)(=O)c1ccc(Cl)cc1	-8	96*	0	-1	3	1	81*	-15	-9
CC(=O)Nc1cc2c(c(Cl)c1Cl)-c1ccccc1C2=O	.	80*	6	23	37	17	-15	-13	.
CCOc1ccc(/C=C2/SC(=S)N(CCC(=O)Nc3ccc(C(=O)O)cc3)C2=O)cc1	.	56*	47*	64*	61*	28	78*	-9	2
COc1ccccc1C(=O)Nc1c2c(nn1-c1ccc([N+](=O)[O-])cc1)CS(=O)(=O)C2	17	-4	0	-1	-4	2	.	.	.
COc1cc(-n2c(=O)c3ccccc3n(CC(=O)c3ccc(Br)cc3)c2=O)cc(OC)c1OC	-1	9	4	39	-9	4	.	.	.
CCc1ccc(OCC(=O)NNC(=O)c2ccc(NC(=O)C3CC3)cc2)cc1	10	52*	39	37	19	16	78*	-11	-25
Cc1cccc(NC2CNC(=O)NC2=O)c1 (stereo not drawn)	.	-13	-2	2	15	1	.	.	.
CC(=O)OC1C2CCC1C([N+]1(C)CCCCC1)CC2 (stereo not drawn)	4	94*	1	-2	-3	-1	95*	-6	-25
O=C(Nc1ccc(N2CCN(Cc3ccccc3)CC2)cc1)c1ccccc1[N+](=O)[O-]	1	11	-2	-1	-6	-4	.	.	.
CCOc1ccc(/C=C2\SC(=S)N(CCC(=O)Nc3ccccc3C(=O)O)C2=O)cc1	5	64*	3	3	8	1	44*	-18	18*
COc1ccc(-c2noc(CCC(=O)N3CCN(c4ccccc4Br)CC3)n2)cc1	.	54*	3	4	-3	-5	-12	-8	.
O=C(CSc1nc2ccccc2c(=O)n1-c1ccccc1)NCC1CCCO1 (stereo not drawn)	-5	92*	-2	-2	1	1	-4	-12	.
Cn1c(=O)c2c(ncn2CC(=O)N2CCN(S(=O)(=O)c3ccc(F)cc3)CC2)n(C)c1=O	.	-4	-1	-1	0	1	.	.	.
COc1ccccc1NC(=O)c1sc2nc(C)cc(C)c2c1N	.	-7	0	-1	-4	-17	.	.	.
SMILES	UBC9 SUMO inh	Scp-1 inhibitor	STEP inh	LMPTP inh	SUMO1 PPI mod	DNMT1 inh	Scp1 confirm	MG interference	Scp1 DSF
CCc1cccc(CC)c1NC(=S)Nc1ccccc1	2	-7	1	0	-4	-1	.	.	.
CS(=O)(=O)c1ccc2sc(NC(=O)c3cc4ccccc4o3)nc2c1	12	69*	-1	2	-5	3	29	-16	.
N=c1c(S(=O)(=O)c2ccc(Br)cc2)cc2c(=O)n3ccccc3nc2n1Cc1ccccc1	11	9	2	3	-6	0	.	.	.
CCN(CC)CCNC(C(=O)Nc1cc(C(F)(F)F)ccc1Cl)c1ccccc1 (stereo not drawn)	-3	91*	-2	-3	3	3	91*	-11	-6
Cc1ccc(-c2nc(NCCCO)c3ccccc3n2)cc1	15	-6	-6	48	21	7	.	.	.
Cc1ccc(S(=O)(=O)N2CCOC23CCN(C(=O)C(=O)NCCC(C)C)CC3)cc1	.	-5	-4	-1	-1	1	.	.	.
CC(=O)N(c1ccccc1)c1c(F)c(F)c(F)c(F)c1F	14	61*	-2	-1	-1	0	-8	-13	.
O=S(=O)([N-]c1nc2ccccc2nc1-[n+]1ccc(-c2ccncc2)cc1)c1ccccc1	16	-9	-8	-1	-24	10	.	.	.
Cc1oc2c(c(C)cc3oc(=O)c(CC(=O)N[C@@H](CC(C)C)C(=O)O)c(C)c32)c1C	48	10	0	-1	0	4	.	.	.
CC1(C)OC(=O)C(=Cc2ccc(-c3ccc(Cl)c(C(=O)O)c3)o2)C(=O)O1	16	57*	8	1	18	52*	57*	-9	-10
COc1ccc(-c2ccc3oc(-c4ccc(OC)cc4)c(C#CC4(O)CCCCC4)c3c2)cc1	.	73*	0	5	7	-13	42*	-26	-2
CCn1ncc([C@@H]2C[C@H]3CN(Cc4cccc(Cl)c4)C(=O)[C@]34CCCN24)c1C	8	-1	0	1	-2	2	.	.	.
O=C(N/N=C/c1ccc(Cl)cc1)c1cc2c(s1)-c1ccccc1CC2	5	101*	-3	24	3	33	64*	-15	-18
COC(=O)c1ccccc1NC(=O)c1cc[n+]([O-])cc1	6	0	2	-1	-6	-1	.	.	.

Screens: PubChem BioAssay, Sanford-Burnham Center for Chemical Genomics
